One series has as its system Shh-LIGHT2 cells. Kind of series: Cytotoxicity by Cell Titer Glo. Format: cell-based. As to conditions: for Cytotoxicity: Shh-LIGHT2 cells, cytotoxic above the stated concentration; for cytotoxicity (in words): any concentration. In short, it runs like this:
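Cell Titer Glo luminescence in Shh-LIGHT2 Gli-reporter cells. Values are approximations read from concentration curves. Where compounds are cytotoxic, the Gli % ECmax is taken at the highest effective non-cytotoxic concentration.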
Background: Cellular ATP, detected with luciferase, serves as a proxy for viable cell number.

Series [1] relates to Gli activity (Shh pathway) in Shh-LIGHT2 cell line. Kind of series: Shh-LIGHT2 Gli-luciferase reporter assay. It counts as cell-based. The following applies: for Gli repression / activity in Shh-LIGHT2 (in words): Shh-LIGHT2 cell line, concentrations ranging from 3.9 µM to 125 µM where stated. In short, it runs like this: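 Shh-LIGHT2 Gli-reporter cells stimulated with ShhN-conditioned DMEM containing 0.5% (v/v) calf serum, then exposed to test compound over a concentration series (3.9 to 125 µM where stated). Gli activity read by Bright Glo luciferase, and cytotoxicity by Cell Titer Glo. EC50 approximated from concentration curves. % ECmax is inhibition relative to cyclopamine's ECmax, or for cytotoxic compounds relative to the highest effective non-cytotoxic concentration.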

A further series concerns Shh signaling. The following applies: cell lines, human primary keratinocytes, synthetic model of human skin; cited from earlier work.
The target of another series is ShhN (Homo sapiens, UniProt Q15465). Kind of series: Surface plasmon resonance. It counts as binding. The method in brief:
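Purified Sonic Hedgehog N-terminal peptide (ShhN) probed by surface plasmon resonance with test compound in PBS containing 5% (v/v) DMSO. Sensorgrams background-subtracted against DMSO. Binding expressed as KD in µM, with off-rates compared from the binding curves.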

The values below come from publication PMC2796117 (Bioorganic & medicinal chemistry letters, 2009).

Each structure is given as a SMILES string.

Sequence of ShhN (Q15465 24-197 limits assumed, species assumed): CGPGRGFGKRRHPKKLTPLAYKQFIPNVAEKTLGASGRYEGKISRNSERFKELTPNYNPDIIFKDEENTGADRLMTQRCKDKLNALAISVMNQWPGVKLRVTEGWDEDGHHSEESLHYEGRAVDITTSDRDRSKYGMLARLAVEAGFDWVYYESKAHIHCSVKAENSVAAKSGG

In the case of `O=C(C[C@@H]1C/C=C/CCC(=O)O[C@H](c2ccccc2)CNC1=O)NCc1ccc(Cl)cc1` [(0, R, S) (2), robotnikinin], in the series on Shh-LIGHT2 cells, the Cytotoxicity entry was “none” and the “cytotoxicity (in words)” value was “neither compound displayed differences in cytotoxicity at any concentration”. In series [1], the “Gli repression / activity in Shh-LIGHT2 (in words)” value is on record as “strong concentration-dependent Gli repression”. In series [1] (taken relative to mock treatment (reporter values comparable to 6µM cyclopamine), cytotoxic compounds: highest effective non-cytotoxic concentration), the “% ECmax (footnote e)” value was determined as 91% ^e. Moreover, the “effect on Shh signaling” value with Shh signaling is “blocks Shh signaling”. In addition, on ShhN (SPR, compared with the (2S, 6R) 13-membered homolog), the apparent off-rate entry is on record as “significantly longer”. Also, the “Binding / affinity for ShhN by SPR (in words)” value at ShhN (purified ShhN, PBS buffer with 5% (v/v) DMSO) was “bound purified ShhN in a stoichiometric manner”.
`O=C(C[C@H]1C/C=C/CCCC(=O)O[C@@H](c2ccccc2)CNC1=O)NCc1ccc(Cl)cc1` [(1, S, R) (3)]: in the series on Shh-LIGHT2 cells, the Cytotoxicity entry was “none” and the “cytotoxicity (in words)” value was “neither compound displayed differences in cytotoxicity at any concentration”. Moreover, in series [1], the “Gli repression / activity in Shh-LIGHT2 (in words)” value is on record as “Gli suppression was ablated”.
